In assay [1] the test system is Gal4(1–148)+KBP 2.20-mediated transcription. The experiment in a line: Competitive inhibition, firefly luciferase reporter assay in HeLa cells. Type of assay: cell-based. The note with it: 0 → 20 μM, activity measured 40 h after compound addition. A general note: Reporter assays use an easily measured gene product as a stand-in for the process of interest.
Assay [2] deals with murine CBP KIX domain (CBP(586–672)) (Mus musculus, UniProt P45481). The assay is described as follows: Fluorescence polarization binding to CBP KIX domain. Summed up:
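Test compounds carried a fluorescein label at the amino terminus and were held at a constant concentration. Each was incubated at 25°C with increasing concentrations of exogenously expressed murine CBP KIX domain (residues 586–672). Fluorescence polarization was read at each protein concentration. Dissociation constants were obtained by Levenberg-Marquardt least-squares fitting of the binding data.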
A general note: Fluorescence polarisation rises when a labelled molecule tumbles more slowly, as on binding a larger partner.

Ends that are not written are not given here.

Sequence of murine CBP KIX domain (CBP(586–672)) (P45481 586-672): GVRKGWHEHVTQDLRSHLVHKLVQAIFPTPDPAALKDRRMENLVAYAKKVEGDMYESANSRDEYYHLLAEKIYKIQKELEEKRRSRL

Turning to SRAVRELLFGS, the “Inhibitory activity on KBP 2.20-mediated transcription (in words)” value in assay [1] is listed as “no impact”.

With “SWAVYELLFGS-NH2 (C-terminus assumed) [KBP 2.20]”, in assay [2], the “Fold lower dissociation constant for the KIX domain relative to KBP 1.66” value was ~ 3 fold. Moreover, the “Inhibitory activity on KBP 2.20-mediated transcription (in words)” value in assay [1] is recorded as “little or no inhibitory activity”.

The values are drawn from PMC4322771 (Biopolymers, 2008).
